The list is not random: actives were taken first. Their share in the collection is about 2.1%.
Ba/F3 V617F tox – reduced viability of JAK2V617F-dependent Ba/F3 cells, primary screen, JAK2V617F inhibitor project, cell-based, Ba/F3 EpoR-JAK2V617F, luminescence | ATP luminescence | inhibition, % at 5.6 µM | hit rate 1.1% among 220,000;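 active = inhibition above the campaign mean plus 3 SD over all tested compounds, cut at about 24% in these data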;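 also: cytokine-independent growth of Ba/F3 cells driven by EpoR plus mutant JAK2; 0% = DMSO-treated cells and 100% = JAK inhibitor I control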
IEC-6 cytotox – cytotoxicity in IEC-6 intestinal epithelial cells, primary screen, cytotoxicity control for KLF5 inhibitor project, cell-based, luminescence. IEC-6 cytotoxicity, luminescence viability. inhibition, % at 5 µM. hit rate 0.78% among 290,000. AID 1825, 2009; in the data active = inhibition above about 22%;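 also: 0% = plate median of test compound wells and 100% = cytotoxic reference compound wells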
b-catenin transl – modulators of beta-catenin nuclear translocation, primary screen, imaging, HeLa cells, immunofluorescence, high-content | nuclear translocation activity, % at 5 µM | hit rate 0.3% among 190,000;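 active = nuclear translocation activity above 50% at 5 µM, with a well cell count of 50 or more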;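 also: per-cell ratio of nuclear to cytoplasmic median beta-catenin stain intensity; plate controls were DMSO negative control for no effect and GSK-3 inhibitor IX positive control for full effect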
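Test system: HeLa cells, endogenous beta-catenin; Compound: single 5 µM dose plus 0.02–20 µM confirmation series; Times: compound exposure 24 h at 37°C; Signal: fluorescence imaging of beta-catenin antibody stain plus DAPI; Read-out: % activation, nuclear-to-cytoplasmic median beta-catenin signal ratio per cell.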
MT stabilizer – microtubule stabilizers in HeLa cells, primary screen, imaging, high-content imaging | HeLa tubulin immunostaining HCS, 24 h; share of cells brighter than vehicle mean+2SD | % tubulin-high responders, % at 10 µM | hit rate 0.83% among 200,000 | AID 2205, 2009;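 active = plate Z-score above 3 for both tubulin-high and condensed-nucleus cell shares, with cell loss under 80%, at 10 µM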;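 also: anti alpha tubulin signal scored within the nucleus-defined area of each cell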
BaF3 parental – parental Ba/F3 cell viability inhibition, counter-screen for JAK2V617F inhibitor project, murine pro-B, CellTiter-Glo luminescence; CellTiter-Glo ATP luminescence; inhibition, % at 5.6 µM; hit rate 1.1% among 220,000;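 active = inhibition above a per-campaign cutoff, the mean inhibition of all tested compounds plus 3 SD, cut at about 27% in these data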;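 also: 0% = DMSO wells and 100% = JAK Inhibitor I control wells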
KLF5 inh – KLF5 expression inhibitors, primary screen, DLD-1 cells, luminescence. DLD-1 KLF5 promoter-luciferase reporter. inhibition, % at 5 µM. hit rate 0.23% among 290,000. AID 1700, 2009;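 active = inhibition above a per-plate limit of that plate's mean compound inhibition plus 3 SD, cut at about 60% in these data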;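 also: 0% = DMSO wells and 100% = LY294002 at 200 µM; higher means less KLF5 promoter-driven luciferase light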
Numbers without * were called inactive.

CCc1nnc(NC(=O)CSc2nnc(-c3ccccc3O)n2-c2ccc(C)cc2)s1 was read as Ba/F3 V617F tox -1, IEC-6 cytotox -5, b-catenin transl -1, MT stabilizer 38*, BaF3 parental 6 and KLF5 inh -8.
For CC(C)CN(CC(C)C)C(=S)Nc1ccc(Cl)cc1 the results were Ba/F3 V617F tox 33*, IEC-6 cytotox -1, b-catenin transl -4, MT stabilizer 4, BaF3 parental 43* and KLF5 inh 10.
O=C1CC(c2cccc(Br)c2)c2cc3c(cc2N1)CCC3 (centres undefined) was read as Ba/F3 V617F tox 46*, IEC-6 cytotox 14, b-catenin transl 0, MT stabilizer 28*, BaF3 parental 62* and KLF5 inh 25.
COc1cccc(/C=N/NC(=O)CNC(=O)c2ccc3c(c2)OCCO3)c1O was read as Ba/F3 V617F tox -2, IEC-6 cytotox -5, b-catenin transl 2, MT stabilizer 3, BaF3 parental 6 and KLF5 inh 0.
Screening COc1ccc(CCN2CCC(Nc3nc4ccccc4n3Cc3ccc(F)cc3)CC2)cc1 returned Ba/F3 V617F tox 75*, IEC-6 cytotox 4, b-catenin transl 5, MT stabilizer 17, BaF3 parental 41* and KLF5 inh -29.
For COc1ccc(-c2cn3cc(C(F)(F)F)cc(Cl)c3n2)cc1 the results were Ba/F3 V617F tox 2, IEC-6 cytotox 14, b-catenin transl 6, MT stabilizer 16*, BaF3 parental 8 and KLF5 inh -89.
For Cc1nn(-c2ccccc2)c(C)c1/C=N/NC(=O)c1cc(-c2cccc3ccccc23)n[nH]1 the results were Ba/F3 V617F tox 6, IEC-6 cytotox 7, b-catenin transl 0, MT stabilizer 21, BaF3 parental 5 and KLF5 inh -58.
Screening CCOP(=O)(OCC)c1nc(-c2ccc(OC)cc2)oc1N1CCOCC1 returned Ba/F3 V617F tox -2, IEC-6 cytotox -5, b-catenin transl -2, BaF3 parental -5 and KLF5 inh 0.
For Cc1noc(C)c1C1(O)CCCCCCCCCCC1 the results were Ba/F3 V617F tox 36*, IEC-6 cytotox 1, b-catenin transl 2, MT stabilizer 5, BaF3 parental 55* and KLF5 inh -11.
Cc1nn(-c2ccccc2)c2sc(C(=O)N(CC(=O)NC3CCCC3)Cc3ccco3)cc12 was read as Ba/F3 V617F tox 0, IEC-6 cytotox -1, b-catenin transl -2, MT stabilizer 40*, BaF3 parental 6 and KLF5 inh -22.
CS(=O)(=O)N(CC(=O)NC1CCCCC1)c1cccc(F)c1 was read as Ba/F3 V617F tox -1, IEC-6 cytotox -2, b-catenin transl 1, MT stabilizer 4, BaF3 parental 2 and KLF5 inh 8.
For CC(C)/C=C(/C(=O)c1ccc(Cl)cc1Cl)n1cncn1 the results were IEC-6 cytotox -7 and KLF5 inh -31.
For C=CCOC(=O)COc1ccc2c(C)c(C)c(=O)oc2c1 the results were Ba/F3 V617F tox 0, IEC-6 cytotox 0, b-catenin transl 3, MT stabilizer 1, BaF3 parental 1 and KLF5 inh 7.
COC(=O)c1nnn(-c2nonc2N)c1CN1CCCC1 was read as IEC-6 cytotox -6 and KLF5 inh -48.
N=c1n(CCN2CCCC2)c2ccccc2n1CC(O)c1ccc(Cl)c(Cl)c1 (centres undefined) was read as Ba/F3 V617F tox 102*, IEC-6 cytotox 101*, b-catenin transl 19, MT stabilizer 6, BaF3 parental 104* and KLF5 inh 0.
Screening CCN(CC)C(=O)Cn1cc(C(=O)C(=O)N2CCN(Cc3ccc4c(c3)OCO4)CC2)c2ccccc21 returned IEC-6 cytotox 0 and KLF5 inh -33.
Screening O=C(NNC(=O)C1CC=CCC1C(=O)O)c1ccc(Cl)cc1 (centres undefined) returned Ba/F3 V617F tox 3, IEC-6 cytotox 2, b-catenin transl 0, MT stabilizer 2, BaF3 parental 2 and KLF5 inh 6.
For Cc1ccc(NS(=O)(=O)c2ccc(C(=O)N3CCN(c4ncccn4)CC3)cc2)cc1 the results were Ba/F3 V617F tox 14, IEC-6 cytotox 7, b-catenin transl -3, MT stabilizer 1, BaF3 parental 28* and KLF5 inh -23.
For O=C(NNc1ccccc1)C(CCO)C(=O)NNc1ccccc1 the results were Ba/F3 V617F tox -2, IEC-6 cytotox 11, b-catenin transl -3, MT stabilizer 4, BaF3 parental 5 and KLF5 inh 13.
`Cn1c(=O)c2c(nc(NCC3CCCO3)n2Cc2cccc(Br)c2)n(C)c1=O` (centres undefined) gave Ba/F3 V617F tox -3, IEC-6 cytotox -4, MT stabilizer 4, BaF3 parental 8 and KLF5 inh -10.
`CCC(C)(C)NC(=O)C(c1ccncc1)N(C(=O)c1sc(C)nc1C)c1ccc(C)cc1` (centres undefined) gave Ba/F3 V617F tox -3, IEC-6 cytotox 8, b-catenin transl 2, MT stabilizer 3, BaF3 parental 1 and KLF5 inh -9.
Screening Cc1ccc(NC(=O)/C(=C/c2cccs2)NC(=O)c2ccco2)cc1 returned Ba/F3 V617F tox -3, IEC-6 cytotox -2, b-catenin transl 0, MT stabilizer 4, BaF3 parental 29* and KLF5 inh -11.
For O=C1/C(=C/c2cccnc2)CCC/C1=C\c1cccnc1 the results were Ba/F3 V617F tox -3, IEC-6 cytotox 3, b-catenin transl -2, MT stabilizer 29*, BaF3 parental -6 and KLF5 inh -3.
O=C1CCc2cc(S(=O)(=O)NCCC(=O)N3CCN(c4cccc(Cl)c4)CC3)ccc2N1 was read as Ba/F3 V617F tox 1, IEC-6 cytotox 1, b-catenin transl 0, MT stabilizer 5, BaF3 parental 9 and KLF5 inh -10.
c1ccc(-c2noc(-c3ccc4c(c3)OCO4)n2)nc1 was read as Ba/F3 V617F tox 26*, IEC-6 cytotox 8, b-catenin transl -4, MT stabilizer 2, BaF3 parental 28* and KLF5 inh -35.
For CCO[C@@H]1OC(C(=O)NCc2ccccc2)=C[C@H](C2CC2)[C@H]1CCCO the results were Ba/F3 V617F tox 4, IEC-6 cytotox 4, b-catenin transl -1, MT stabilizer 1, BaF3 parental 0 and KLF5 inh 7.
Cn1c(=O)oc2cc(S(=O)(=O)N3CCCc4ccccc43)ccc21 was read as Ba/F3 V617F tox 55*, IEC-6 cytotox 0, MT stabilizer 6, BaF3 parental 45* and KLF5 inh 20.
Screening CC(=O)c1cccc(N=c2scc(-c3ccc(S(=O)(=O)N4CCOCC4)cc3)n2CCO)c1 returned Ba/F3 V617F tox 43*, IEC-6 cytotox 4, MT stabilizer 1, BaF3 parental 47* and KLF5 inh -27.
`Cc1[nH]c2ccccc2c1/C=C/c1cc[n+](C)cc1` gave Ba/F3 V617F tox 85*, IEC-6 cytotox 5, MT stabilizer 4, BaF3 parental 77* and KLF5 inh -23.

Screening data as filed in PubChem.
